# A selection: hits, their analogues and other compounds. The true share with any hit is near 1.1%.
# PMI act hi M6P: activators of human phosphomannose isomerase at near-saturating mannose 6-phosphate. activation factor at 20 µM. coupled PMI enzyme assay, resazurin fluorescence, 20 min; active compounds read high; 1 = untreated enzyme, 0 = substrate-free blank. AID 1216. 190,000 tested, 0.34% active. P34949;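 active = activation factor of 2 or more at 20 µM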
# Target sequence (P34949 whole entry, looked up): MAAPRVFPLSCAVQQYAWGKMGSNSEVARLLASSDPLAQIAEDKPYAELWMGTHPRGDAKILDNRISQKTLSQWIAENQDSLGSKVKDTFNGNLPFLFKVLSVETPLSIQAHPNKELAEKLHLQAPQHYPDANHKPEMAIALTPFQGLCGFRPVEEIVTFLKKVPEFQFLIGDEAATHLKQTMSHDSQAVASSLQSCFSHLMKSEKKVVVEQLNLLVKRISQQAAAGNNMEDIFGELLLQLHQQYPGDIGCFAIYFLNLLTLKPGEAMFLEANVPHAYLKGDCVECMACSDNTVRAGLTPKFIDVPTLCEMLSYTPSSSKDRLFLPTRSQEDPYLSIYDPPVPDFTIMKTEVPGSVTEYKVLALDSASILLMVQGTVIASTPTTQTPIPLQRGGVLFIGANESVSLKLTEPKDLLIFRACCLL
#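 test system = human PMI in coupled enzyme assay | medium = HEPES-buffered pH 7.4 with magnesium and detergent | also added = 1.0 mM mannose-6-phosphate substrate with 0.22 mM NADP+ | compound = 20 µM single dose | times = 20 min incubation at room temperature | measured by = resorufin fluorescence (Ex 544/Em 590 nm) from resazurin via diaphorase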
# PMI activator: activators of human phosphomannose isomerase; P34949; purified human PMI, coupled resazurin fluorescence, 20 min; active compounds read high; 1 = vehicle control, 0 substrate-free wells; activation factor at 20 µM; 190,000 tested, 0.005% active;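 active = activation factor of 2 or more at 20 µM, relative to plate controls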
# Diaphorase inh: diaphorase inhibition or chemical oxidation counter-screen | diaphorase resazurin-to-resorufin fluorescence, NADH, 16 min; bacterial (C. kluyveri) enzyme, not human | 190,000 tested, 0.69% active | inhibition, % at 20 µM;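 active = primary screen inhibition at 20 µM above a set limit, cut at about 50% in these data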
#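 Detection: fluorescence of resorufin formed from resazurin, Ex 544/Em 590 nm; test system: Clostridium kluyveri diaphorase enzyme; amount: 0.14 U/mL diaphorase, enzyme working solution; times: 16-min room-temperature incubation before reading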
# Diaph act CS: activates diaphorase or chemically reduces, flagging diaphorase assay artifacts | Diaphorase/resazurin coupled assay, resorufin fluorescence, 16 min; active compounds read high; 1 = vehicle wells, 0 = NADH-free wells | activation factor at 20 µM | 190,000 tested, 0.005% active;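 active = diaphorase activity raised at least twofold by the compound at 20 µM; inactive = activation factor below 2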
#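 Measured by – red resorufin fluorescence at 544/590 nm excitation/emission · Test system – Clostridium kluyveri diaphorase, purified enzyme · Incubation – reaction time 16 min, room temperature · Buffer or medium – 50 mM HEPES pH 7.4 with 4.542 mM MgCl2, 0.005% Tween 20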
# G6PDH counter: inhibits Leuconostoc G6PDH, flagging false hits in G6PDH-based assays; Purified L. mesenteroides G6PDH, diaphorase/resazurin coupled fluorescence, 45 min; inhibition, % at 5 µM; 200,000 tested, 0.12% active; AID 1020; in the data active = inhibition above about 50%
# Hits are given with their value; n = inactive; x = no result shown.
SMILES,PMI act hi M6P,PMI activator,Diaphorase inh,Diaph act CS,G6PDH counter
C/C(=N\Nc1ccccc1)c1c(O)n(Cc2ccccc2)c(=O)[nH]c1=O,2.5,n,n,n,n
O=c1c2ccccc2[se]n1-c1ccccc1,x,x,70,n,n
O=C1C2CCN(CC2)C1Cc1ccccc1O (stereo not drawn),n,n,n,n,n
COc1ccc(N/N=C/c2c(O)n(-c3ccc(C)c(C)c3)c(=O)[nH]c2=O)cc1,n,n,n,n,n
N#CCP(=S)(c1ccccc1)c1ccccc1,n,n,n,n,n
Cc1ccc2cc(C=C(C#N)C#N)c(Cl)nc2c1,n,n,n,n,n
COc1cccc(-n2c(O)c(C=NCCN3CCOCC3)c(=O)[nH]c2=O)c1,n,n,n,n,n
O=C(N/N=C/c1c(O)n(C2CC2)c(=S)[nH]c1=O)c1ccccc1O,n,n,66,n,n
O=c1[nH]c(O)c(N=Nc2cc([N+](=O)[O-])ccc2O)c(=O)[nH]1,n,n,66,n,n
O=C1C(=O)c2cccc3cccc1c23,n,n,n,n,n
Oc1ccc(CC2CC3CCN2CC3)cc1O (stereo not drawn),n,n,53,n,n
O=C1C(=O)c2ccccc2-c2ccccc21,n,n,n,n,53
CN(C)/C=C1/C(=O)NC(=O)N(CCNc2ncc(C(F)(F)F)cc2Cl)C1=O,n,n,n,n,n
CNP(=O)(Oc1ccccc1)OC12CC3CC(CC(C3)C1)C2 (stereo not drawn),n,n,n,n,n
CCCCCCCCCOc1ccc2[nH]cc(CCN)c2c1,n,n,n,3.3,n
Cn1c(O)c(C(=O)c2ccccc2)c(=O)n(C)c1=O,n,n,n,n,n
Cc1nc2c(=O)n(C)c(=O)nc-2n(C)n1,n,n,n,n,68
CCc1c(C)nc(N)nc1N1N=C1SCC(=O)OC,n,n,77,n,n
Cc1c(C=C2C(=O)NC(=O)NC2=O)c(=O)n(-c2ccccc2)n1C,n,n,n,n,n
CCCSP1(=S)NCCCO1 (stereo not drawn),n,n,n,n,n
COc1c2c(cc3c1OCO3)CC[N+](C)=C2,n,n,83,n,n
CCCCn1c(=O)c(C(=O)Nc2nnc(C(C)C)s2)c(O)c2ccccc21,n,n,n,n,n
O=C1C2(c3ccccc3)CN3CN(C2)CC1(c1ccccc1)C3,n,n,n,n,n
COc1ccc(N/N=C/c2c(O)n(-c3cccc(C)c3)c(=O)[nH]c2=O)cc1,2.7,n,n,n,n
Cc1ccc2c(c1)=C/C(=C\c1c(O)[nH]c(=S)[nH]c1=O)C(=O)N=2,n,n,54,n,n
SMILES,PMI act hi M6P,PMI activator,Diaphorase inh,Diaph act CS,G6PDH counter
Cc1nc2ccccc2c(=O)n1-c1ccc(Br)cc1[N+](=O)[O-],n,n,70,n,n
CC(=O)c1ccc2c(c1)C1C(Cl)C(Sc3ccccc3[N+](=O)[O-])CC1C(c1ccccc1[N+](=O)[O-])N2 (stereo not drawn),n,n,63,n,n
C[C@]12CC[C@@H]3c4ccc(O)c(O)c4CC[C@H]3[C@@H]1CC[C@@H]2O,n,n,70,n,n
Cc1c(C(=O)N2CCC3(CC2)OCCO3)oc2ccc(S(=O)(=O)N3CCCCC3)cc12,n,n,n,n,n
C/C(=N\Nc1ccccc1)c1c(O)n(C)c(=O)n(C)c1=O,2.5,n,n,n,n
COc1ccc(/C=C2\C(=O)NC(=S)N(C)C2=O)cc1C,2.5,n,n,n,n
CC(=NCCCO)c1c(O)n(Cc2ccccc2)c(=O)[nH]c1=O,n,n,n,n,n
Cc1nn(CCC#N)c2c1P(=S)(N1CCCC1)OC(c1ccc(F)cc1)=N2 (stereo not drawn),n,n,n,n,n
Cc1nn(Cc2ccccc2)c(C)c1C=C1C(=O)NC(=S)NC1=O,2.2,n,n,n,n
COc1ccc2[nH]cc(CCN)c2c1,n,n,n,n,n
O=c1c2ccccc2nc(N2CCCC2)n1-c1ccccc1,n,n,n,n,n
Cc1cc(C=C2C(=O)NC(=S)NC2=O)c(C)n1C1CCCC1,2.1,n,n,n,n

# From PubChem BioAssay
